TAAR1 antag: antagonists of human TAAR1. CHO RD-HGA16 TAAR1, Fluo-8 calcium fluorescence, antagonist. inhibition, % at 3 µM. actives 1.5% (n = 360,000);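 active means inhibition above a per-plate cutoff, the mean inhibition of test compounds on that plate plus 3 SD, cut at about 49% in these data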;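 further: 0% = DMSO plus EC80 beta-PEA response and 100% = DMSO alone without agonist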
Target sequence (Q96RJ0 whole entry, looked up): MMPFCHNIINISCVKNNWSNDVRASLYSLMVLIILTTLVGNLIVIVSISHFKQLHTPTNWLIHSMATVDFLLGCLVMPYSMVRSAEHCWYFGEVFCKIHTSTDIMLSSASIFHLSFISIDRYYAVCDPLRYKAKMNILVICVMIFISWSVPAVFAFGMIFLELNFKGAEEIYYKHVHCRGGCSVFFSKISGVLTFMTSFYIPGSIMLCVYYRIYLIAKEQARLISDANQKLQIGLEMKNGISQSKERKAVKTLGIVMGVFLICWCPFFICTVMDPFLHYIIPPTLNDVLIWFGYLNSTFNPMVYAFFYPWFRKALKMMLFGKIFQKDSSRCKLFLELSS
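Test system: CHO RD-HGA16 cells bearing hTAAR1 | Reagent: β-PEA, EC80 | Compound dosing: 3 µM, single point | Schedule: Dye loading 75 min at 37 °C, then 30 min room temperature | Signal: Calcium fluorescence with Fluo-8 | Evaluation: Percent inhibition of PEA-evoked calcium signal, max/basal emission ratio | Control set: DMSO-only wells and EC80 β-PEA-stimulated wells | Repeats: Singlicate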
HCV NS3 hel inh: HCV NS3 helicase inhibition | NS3 helicase DNA unwinding, Cy5 molecular beacon fluorescence | inhibition, % at 10.9 µM | actives 0.56% (n = 290,000) | AID 1800;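 active means inhibition above the mean of all tested compounds plus 3 SD, set per campaign, cut at about 35% in these data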;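 further: 0% = DMSO wells and 100% = thioflavine S control wells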
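Compound dosing – single dose, 10.9 µM nominal final, DMSO 0.8% final · System – NS3 helicase fragment of HCV · Buffer or medium – MOPS pH 6.5, MgCl2, DTT, Tween20, BSA · Signal – Cy5 beacon fluorescence read at start and 1 h · Also added – annealed dual-labelled DNA beacon duplex, ATP-started · Schedule – 1 h at 25 °C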
core dimer inh: HCV core protein dimerization inhibition | inhibition, % at 5 µM | AID 1899 | actives 0.33% (n = 300,000) | TR-FRET GST/Flag-core106 dimerization, 1536-well;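 active means inhibition above the mean of all tested compounds plus 3 SD, set per screening campaign, cut at about 45% in these data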
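Assay system: Tagged HCV core106 pair (GST and Flag) | Buffer or medium: KF-containing HEPES buffer, pH 7.45, DTT, CHAPS, BSA | Also added: Eu donor and XL665 acceptor anti-tag antibodies | Dosing: One concentration, 5 µM, in 0.5% DMSO | Timing: 4 h at 22.5 °C | Technique: TR-FRET 671 and 617 nm emission | Repeats: Singlicate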
rCAG RNA binder: molecules binding r(CAG) RNA repeats | AID 651821 | inhibition, % at 3 µM | r(CAG) RNA repeat, TO-PRO-1 dye displacement fluorescence | actives 1.3% (n = 370,000);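 active means inhibition above the plate cutoff, the mean of all test compounds on that plate plus 3 SD, cut at about 35% in these data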;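 further: 0% = DMSO alone and 100% = 100 µM mitoxantrone as full dye displacement; higher means more dye released from RNA so lower well fluorescence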
TAAR1 ag: agonists of human TAAR1 | Q96RJ0 | CHO RD-HGA16 TAAR1, Fluo-8 calcium fluorescence; vehicle wells 0%, saturating PEA agonist 100% | activation, % at 3 µM | actives 0.99% (n = 360,000);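 active means activation above the mean activation of all test compounds in the run plus 3 SD, cut at about 38% in these data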
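Test system: RD-HGA16 (CHO) cells co-expressing Gα16 and hTAAR1 | Doses: Single dose, 3 µM | Schedule: 17-24 h seeding, 75 min 37 °C dye, 30 min RT | Evaluation: % activation from peak over basal fluorescence ratio, DMSO-to-PEA scaled | Technique: Kinetic Fluo-8 calcium fluorescence | Benchmarks: Low control DMSO, high control PEA (EC100)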
TAAR1 nonsel count: nonselective antagonist in TAAR1 antagonist counter-screen; shares compounds with TAAR1 antag; counterscreen cell line, calcium fluorescence, antagonist mode; inhibition, % at 3 µM; actives 77% (n = 2,400); in the data active means inhibition above about 22%;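 further: CHO-Ga16 host cells stimulated with ATP at an EC80 level; 0% = agonist EC80 plus vehicle and 100% = vehicle without agonist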
TAAR1 antag conf: human TAAR1 antagonism, confirmed; AID 651785; actives 40% (n = 2,400); TAAR1-expressing cells, fluorescence antagonist read-out; shares compounds with TAAR1 antag; inhibition, % at 3 µM; in the data active means inhibition above about 49%;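 further: CHO-Ga16 host cells challenged with agonist PEA near its EC80; 0% = agonist at EC80 plus vehicle and 100% = vehicle with no agonist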
Ga16 nonsel ag: counter-screen for TAAR1 antagonists: nonselective Ga16 agonists. Ga16-expressing cells, calcium fluorescence, agonist counterscreen. shares compounds with TAAR1 antag. AID 651953. activation, % at 3 µM. actives 18% (n = 2,400); in the data active means activation above about 12%;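 further: 0% = vehicle wells and 100% = saturating stimulus response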
TAAR1 ag counter: activates human TAAR1 in antagonist counter-screen; shares compounds with TAAR1 antag; hTAAR1 cell line, fluorescence activation, agonist mode; activation, % at 3 µM; actives 2% (n = 2,400); AID 651955; in the data active means activation above about 37%;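 further: CHO cells stably expressing TAAR1 with calcium dye readout; 0% = DMSO vehicle and 100% = full agonist response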
Starred values were filed as active, the others as inactive; . = not tested or not shown. A selection: hits, their analogues and other compounds. The true share with any hit is near 3.7%.

SMILES | TAAR1 antag | HCV NS3 hel inh | core dimer inh | rCAG RNA binder | TAAR1 ag | TAAR1 nonsel count | TAAR1 antag conf | Ga16 nonsel ag | TAAR1 ag counter
O=C(CCc1c[nH]c2ccccc12)Nc1ccc(Nc2cccnc2)c(Br)c1 | 70.8* | . | . | 8.9 | 6.5 | 31.2* | 39.0 | 6.7 | 8.5
CN1C(=O)c2cc(NC(=O)Nc3ccccc3)ccc2OC[C@H]2O[C@@H](CC(=O)NCC(F)(F)F)CC[C@@H]21 | . | . | . | 0.9 | . | . | . | . | .
COCCCN1C(=O)[C@H](CC(=O)N2CCCC2)[C@]2(C(=O)OC)CCCCC=C12 | . | . | . | 2.8 | . | . | . | . | .
Cc1ccc(C(=O)NCc2ccc3c(c2)OCO3)c(Cl)c1 | -6.1 | . | . | -0.3 | 0.3 | . | . | . | .
COc1ccc(N2CCN(C(=O)c3ccc(C)c(NC(=O)C4=C(C)OCCS4)c3)CC2)cc1 | -2.0 | 0.8 | 5.5 | -5.6 | 3.0 | . | . | . | .
COc1ccc(C#Cc2ccc(C3=CC(=O)CC(C)(C)C3=O)cc2)cc1 | 80.8* | . | . | 5.4 | 4.6 | 28.0* | 42.7 | 3.8 | 3.1
c1csc(-c2nc3nc4ccccc4nc3n2Cc2ccc3c(c2)OCO3)c1 | 41.8 | -12.9 | 29.8 | 1.8 | 12.9 | . | . | . | .
COc1ccc(N(C)S(=O)(=O)c2cccc(C(=O)Nc3ccc(OC)nc3)c2)cc1 | 62.0* | -10.8 | -5.8 | 2.2 | 17.9 | 31.0* | 43.1 | 10.6 | 5.6
COc1ccc(/C=C/S(=O)(=O)NCc2ccccc2)c(CNC(=O)OC(C)(C)C)c1 | . | . | . | 4.6 | . | . | . | . | .
O=C(CSc1nnnn1C1CCCCC1)Nc1ccccc1F | 13.3 | 6.4 | 1.7 | 2.4 | -0.9 | . | . | . | .
O=C(NCCCN1CCCC1=O)c1cc(-c2ccc(F)cc2)nc2ccccc12 | 33.2 | . | . | 3.7 | 9.6 | . | . | . | .
CCOc1ccc(CSC(=N)N)cc1Cl | -3.1 | -8.2 | 2.2 | 3.3 | 12.6 | . | . | . | .
C=CCNc1nc(N(c2ccccc2)c2ccccc2)nc(-n2ccnc2)n1 | 94.6* | 1.3 | -2.9 | 0.0 | 36.9 | 47.2* | 84.5* | 9.6 | 17.8
COc1ccc(O)c(/C=N/Nc2nc(Nc3ccccc3)nc(-n3nc(C)cc3C)n2)c1 | 58.8* | -28.2 | 12.0 | 11.9 | 13.0 | 37.3* | 47.2 | 7.4 | 2.5
COC(=O)C1=C(C)N(C)C(=NCC2CC2)NC1c1ccc(F)cc1 (configuration not stated) | -1.4 | . | . | 7.8 | 0.4 | . | . | . | .
O=C(Nc1ccc(Cl)cc1)C1CCCN1S(=O)(=O)c1cccnc1 (configuration not stated) | . | . | . | 3.6 | . | . | . | . | .
O=C(NCCN1C(=O)S/C(=C\c2ccc(F)cc2)C1=O)c1cccc(S(=O)(=O)N2CCOCC2)c1 | 69.9* | 1.1 | -4.5 | 7.0 | 15.8 | 42.8* | 60.0* | 15.3* | 12.7
CC(=O)c1ccc(N2CCN(C(=O)CCCn3c(=O)[nH]c4ccc(Br)cc4c3=O)CC2)cc1 | 66.7* | -11.3 | 7.6 | -2.3 | 8.2 | 36.6* | 53.7* | 10.7 | 5.5
COc1ccc(N(C)S(=O)(=O)c2cccc(C(=O)Nc3ccc(-n4cnnn4)cc3)c2)cc1 | 75.0* | -9.7 | 6.6 | 15.5 | 19.1 | 46.6* | 51.6* | 13.3* | 5.4
O=C(N/N=C/c1ccco1)c1cc(-c2ccncc2)nc2ccccc12 | 8.8 | 8.0 | . | 3.9 | 2.8 | . | . | . | .
COc1ccc(CC(=O)N(Cc2ccccc2)c2ccccc2)cc1S(=O)(=O)N1CCOCC1 | 81.7* | 2.8 | 4.2 | -6.9 | 17.5 | 31.7* | 55.0* | 14.7* | 15.5
Cc1nn(Cc2c(F)c(F)c(F)c(F)c2F)c(C)c1NC(=O)c1ccc(COc2ccccc2Cl)cc1 | . | 10.4 | . | 3.8 | . | 13.8 | . | 4.8 | .
Cc1ccccc1C(=O)NNC(=S)NC(=O)COc1ccccc1 | -21.4 | -1.2 | -1.8 | -0.5 | 0.6 | . | . | . | .
OC(c1ccccc1)(c1ccccc1)C1CCN(CCCOc2ccc(-c3ccc(F)cc3F)cc2)CC1 | 51.7* | . | . | 8.2 | 34.6 | 41.5* | 46.8 | 18.2* | 35.0
O=[N+]([O-])c1ccc(/C=N/Nc2ccc3ccccc3c2)o1 | 75.8* | 0.8 | -9.2 | 30.7 | 21.4 | 52.0* | 64.6* | 19.0* | 6.8
Cc1ccccc1Cn1cc(COC(=O)N2CCOCC2)nn1 | . | . | . | 2.5 | . | . | . | . | .
CCOC(=O)c1cc2c(N)c(C(=O)c3cc(C#N)c(SC)nc3C)sc2nc1C | 68.0* | -1.4 | 4.4 | 2.8 | 5.4 | 30.6* | 41.9 | 4.3 | 0.9
O=C(CSc1ccccc1)N/N=C/c1ccccc1O | 0.3 | -3.0 | 1.3 | 1.3 | 16.2 | . | . | . | .

Screens (PubChem)
